According to the EternaBench riboswitch data:

Test system: MS2 coat protein
Assay: apparent Kd, MS2 coat protein; higher = weaker binding; RNA-MaP array; FMN 200 µM where present
Summary of the method: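 Binding was read on Illumina sequencing-chip clusters where stalled E. coli RNA polymerase had transcribed each design. A titration of SNAP-549-labelled MS2 coat protein began at 0.7 or 1.5 nM and doubled to 3 µM, once without ligand and once with constant ligand, in 100 mM Tris-HCl pH 7.5, 80 mM KCl, 4 mM MgCl2, BSA, DTT, yeast tRNA and Tween-20. The apparent Kd is the median of filtered per-cluster binding-curve fits, based on green signal normalised to red-channel RNA signal and control-cluster median Fmax.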

[1] = designed as: OFF switch for flavin mononucleotide, no ligand
[2] = ligand present: flavin mononucleotide, designed as: OFF switch for flavin mononucleotide
[3] = designed as: ON switch for flavin mononucleotide, no ligand
[4] = ligand present: flavin mononucleotide, designed as: ON switch for flavin mononucleotide

| Sequence | apparent Kd [1] [nM] | apparent Kd [2] [nM] | apparent Kd [3] [nM] | apparent Kd [4] [nM] |
| --- | --- | --- | --- | --- |
| UUACUACAUGUAGGAUAUGCGUGGCGAAGCUAUGCAGAAGGACAUGAGGAUCACCCAUGUUUUAGCGUCUGCGUACAGAUGCGU | 19 | 28.4 | – | – |
| GGACAGUAAGGAUAUUGAGUCGGACAACGCCGACAGCUAGUCGAGAAGGUACAUGAGGAUCACCCAUGUCAAGU | 19.8 | 18 | – | – |
| GCGUCAGAAUUAAUUGUGACAUACAGAAGGCAAAAGUUAGGAUUAGACAUGAGGAUCACCCAUGUUGAGGAUAUGUAGAGAAUC | 9.69 | 8.52 | – | – |
| AAACACAAACAUGAGGAUCACCCAUGUUAUGAAGAUACUGGGAGAAGGGCGAUUGCAAAGCAAUCGCAGGAUAUUCGUAUUGUG | – | – | 50.4 | 14.5 |
| AUGCUAGUGUGAGGAUAUUAUUGACAUGAGGAUCACCCAUGUGUGAGUCCAACAUGAGCUACAGUUAAGAAGGUACAUUAGCAU | 45.5 | 38.1 | – | – |
| CUCGUUAUGUUAGGAUAUGAUGCAUCCCGAUAAUCAGAAGGAACAUGAGGAUCACCCAUGUGACAUUUGGUGAAAACAAGCCAA | 6.35 | 7.87 | – | – |
| UAUUAGUGAGGAUAUGAGUCGUAGAACAAUAGUACUACGUCUCAGAAGGCACAUGAGGAUCACCCAUGUUCCUU | 13.6 | 44.9 | – | – |
| GUGCACAUUCGAGGAUAUCGGAGAGAGAUCCUUCGAGAAGGCGAUUCAUGCUGUAUUAUCCUGGACAUGAGGAUCACCCAUGUG | – | – | 199 | 127 |
| AAAAAAAAAACUGAGGAUAUCAGGGAUGGUACAUGAGGAUCACCCAUGUUGGCGGGCGAAGAAACUGAGAAGGCAGAAAAAAAAAA | – | – | 114 | 111 |
| UGAUAGGACAGAGGAUAUACGUGCUAGAGAUACUAGCAAAAUUUCCUAACAUGAGGAUCACCCAUGUAGAAGGCUGUCCUAUCU | 6.73 | 14.2 | – | – |
| UGAUCGAGAGAUCUUAGAUUCUGGUAGGAUAUGCAACAGUUGCGCUUUACAUGAGGAUCACCCAUGUAGAAGGACUAGAGUCUA | 5.86 | 6.1 | – | – |
| GGGAGUGGAGGGAAUAACAUGAGGAUCACCCAUGUAUGGGAGAGAAGGCAGAUUGGAGGGCGAUCUGAGGAUAUUUAGACUCUU | – | – | 13.1 | 10.7 |
| CUAGAAAGGACAGGAUAUCGGGAUCGAACACCCGACAUGAGGAUCACCCAUGUCGCAAAAGAUAGCGAGAAGGGUCGGACACAA | – | – | 45.8 | 14.1 |
| CGUCAGUGAGGAUAUGGUAUCGUGUACAUGAGGAUCACCCAUGUUUCUUGGGACUAUAUACUAGAAGGCACUGACG | 16 | 35.3 | – | – |
| AGCUAGUACCGAGGAUAUACAUACAUGAGGAUCACCCAUGUAUACAUGAAUAAAUGAGACUACAUGUAGAAGGCGGUACUAGCA | – | – | 71.1 | 20 |
| UCAUGUUAGCAGGAUAUGCUAUUUAUCUUUUAUGCAGAAGGGCUUACAUGAGGAUCACCCAUGUAUUAAGUCUU | 18.9 | 52.5 | – | – |
| GGUGGACAUGAGGAUCACCCAUGUGAGGAUAUCGGCCGGCUCGUGGUGGCUGGCUUCUCGAGAAGGCGCAUAGU | 69.4 | 118 | – | – |
| GCGAUUGCGUAGAAGGUACAAUAUAAUACAUUGUAAGGAUAUACUUACAUGAGGAUCACCCAUGUUAAUGGAAUUUGCAAUCGC | – | – | 18.2 | 11.9 |
| UUACAUACAAAGGUACAUGAGGAUCACCCAUGUUUGUUGGGAAGAAGGGUAACAGUACUACACAUACAGGAUAUUUCACAAAUA | – | – | 86.8 | 56.4 |
| GGAUCGAAUGUGAGGAUAUGCUGGUCCUUGGAUCAGCAGAAGGCACAUGAGGAUCACCCAUGUGGUAACGGUCC | – | 554 | – | – |
| UUUACAUGAGGAUCACCCAUGUUAAAAUAAUUAAUUAUAAGUGAGGAUAUAUAAUUUAUAAAAUUGUAGAAGGCACUGGGUAUU | – | – | 17.4 | 21.1 |
| UUGUUGUGUGGAGGAUAUGCACUAACUGUUAGCGCAGAAGGCCACAUGAGGAUCACCCAUGUCCGGGUUACUGCCUAAGGAGUG | 71.9 | 230 | – | – |
| GGAGGACAUGAGGAUCACCCAUGUGGAUGAUCGCUAGGAUAUGCGUAAAGGAGGAGUGGUGCAGAAGGAGUGGGAU | – | – | 464 | 360 |
| CCUCCACAUGAGGAUCACCCAUGUCAGGAUAUCGUGUGUUUUUUUUCGGCCGCGCGUGCGAGAAGGGACGUCUU | 19.5 | 19.8 | – | – |
| CUAAGUGCCGGAGGAUAUACAUGAGGAUCACCCAUGUCAGUCUGUUUACAUGUAGAAGGCCGGCGAACAAAGGACUUGCCAAGA | 48.1 | 298 | – | – |
| UCGUAACGAGGAUAUACAAGGGUCAGGCCCGCCUGACACACACAUGAGGAUCACCCAUGUAGAAGGUGUAGCGC | 19.4 | 18.4 | – | – |
| GGGAUUAAGGCAGGAUAUCCGGGUUGGCCUCGACAUGAGGAUCACCCAUGUGGAGAAGGGCCGAUUGCCCGUAGGGUGAUCAAG | 274 | 108 | – | – |
| GCAUUUUAUGCAGGAUAUUGAAUUCGGAUUAAACAAGAAGGGCAUAACAUGAGGAUCACCCAUGUUUUAUAGGUAUCUAUGAAC | 53.1 | 116 | – | – |

| Sequence | apparent Kd [1] [nM] | apparent Kd [2] [nM] | apparent Kd [3] [nM] | apparent Kd [4] [nM] |
| --- | --- | --- | --- | --- |
| GGUACCUUUACAGGAUAUGCUAUCCUUUGGGUAGCAGAAGGGUGAUACAUGAGGAUCACCCAUGUGGUGCCAGGGCGUGAGCCC | – | – | 93.2 | 313 |
| UGGGCGUGUGUCAGGAUAUGUGCUCUUCCUAGAGCGUAGAAGGGACAUGAGGAUCACCCAUGUCGAAUUGCCAA | 17.4 | 30.7 | – | – |
| GAUACACAUGAGGAUCACCCAUGUGAGGAUAUGCGUACGUUGUCCGUAGGCGACGUGCGCAGAAGGCGCGUGAG | 52.6 | 84 | – | – |
| UAAUCUCAGAUAGGAUAUAUAGGAUAACUUAAGACCUAACAUGAGGAUCACCCAUGUGAUUAUUCGUAGAAGGAUCAUUGACCC | – | – | – | 171 |
| GCUAGUAUUGCAGGAUAUUGUAAUUUAUUAUUUCAAGAAGGGCAUUACAUGAGGAUCACCCAUGUCAUCCUAUGGUAUACUAGC | 10.6 | 22.8 | – | – |
| AAAUUUAACGAAGGAUAUGCUGACAUGAGGAUCACCCAUGUGUGCCUUGUGUUGCUGAUUAGGUUGCAGAAGGUCGUAUACAUA | 330 | 1230 | – | – |
| CAGCCCUGAGGAUAUCCCUACUUGUACAUGAGGAUCACCCAUGUUCUCCUCUGGGCUUCGGGAGAAGGCAGGUCUC | 14.6 | 16.8 | – | – |
| GUAGAUAGAUAGAAGGUAUGGUAUUAGAUUAAAUAAGGAUAUAUGAACAUGAGGAUCACCCAUGUAUUAUGGGAUAGAUAGACU | – | – | 228 | 153 |
| AACAUGUCAGGAUAUGCAAAAGGAGACUGACACGCGAGUGAGCAGAAGGGACAUGAGGAUCACCCAUGUUCAAA | 18.3 | 16 | – | – |
| UGAUACUAGGGAGGAUAUGGGAAGAUACAUGAGGAUCACCCAUGUUUAAGAAUGCCGAGAGGCAACUAGAAGGCCCUAGUACCU | – | – | 538 | 21.3 |
| GAAUUCGCAUGAGGAUAUGCACUCAUUUCAUGUGCAGAAGGUAUAACAUUAGACAUGAGGAUCACCCAUGUAUUAGUCAUUAAC | – | – | 10.1 | 9.37 |
| GGUGGACAUGAGGAUCACCCAUGUGAGGAUAUCGGCUGGCUAGCGGCGGAUGGCUUCUCGAGAAGGCGCAUUGU | 86.4 | 75 | – | – |
| UGGACCGAGCUAUCGGUUGACUGGGAGGAUAUGACAUGAGGAUCACCCAUGUGGGAUCUAAAUUGUCAGAAGGCUCGAUCUGGG | 258 | 257 | – | – |
| GGUGUGUUAGGAUAUCGCGGCGGCGGCGUUUGUUGUUGUUGUGAGAAGGAACAUGAGGAUCACCCAUGUGCGCC | 27.3 | 75.5 | – | – |
| CCCAAACUUGGGCUUGGUGGUGCAUAGGAUAUCCUUGAACAUGAGGAUCACCCAUGUACAACUGUGGAGAAGGGUGCAGGGCCU | – | – | 372 | 111 |
| CAGGUAGACUGAGGAUAUACAAUAAACAGCUAGUCUAUCUAGCUGCCCACAUGAGGAUCACCCAUGUAGAAGGCAGUCUGCCUG | 18.1 | 52.5 | – | – |
| GGAGCCGAUACUGAGGAUAUUCAUAUUAAAACAUGAGGAUCACCCAUGUAGGCCAGAAGGCCUUGGGAGAAGGCAGAUCGGCUCC | – | – | 417 | 26 |
| AGCGAUGCAGGAUAUCCGCGGCUACACAUGAGGAUCACCCAUGUUAGGGUCGUGUUGCCAGGAGAAGGGCAAGGAU | 28.8 | 78.1 | – | – |
| UGUCGGAGCAGAGGAUAUUACAUGAGGAUCACCCAUGUAUGAACCAAUAGCUGGAAACAGCAAUGUAAGAAGGCUGCUCGGACA | 12.6 | 187 | – | – |
| AAUAAUAAUGUCAGGAUAUCUAGAGCCUCGGCUCUAGAGAAGGGACAUGAGGAUCACCCAUGUCACUCAAUAAU | 17.9 | 24.3 | – | – |
| GUGCAUUCGUAGAAGGGUGACAUGAGGAUCACCCAUGUGCGCUGAGCUCAAGAUGCACCAGCGCCACAGGAUAUACGAAGCACC | – | – | 54.3 | 84 |
| GCGUAAUAGGUGUAGCUAGUCAUUCAAGAAGGGUGGAGAACAUGAGGAUCACCCAUGUAGUUUAUACAGGAUAUUGAUAUACGC | – | – | 552 | 138 |
| UGAUCACAUGAGGAUCACCCAUGUCAGGAUAUCUACAUUGAAGCUGCGGCUUCAAUGUAGAGAAGGGAUAUAAU | 99 | 229 | – | – |
| GUAGCAUACCGAGGAUAUUCUAACCGGAAACGGACAUGAGGAUCACCCAUGUGGCGAAAGCCUUGGGAGAAGGCGGAAUGCUAC | – | – | 12.3 | 12.8 |
| GUUUCUAUAUGUUAUAUUUAACAGUCAGAAGGUGAUACUACGACAUGAGGAUCACCCAUGUAAUUCAAGGAUAUGAACUUAAUC | – | – | 1110 | 450 |
| ACAAUAGUAUCACAUGUAUUACAUGAGGAUCACCCAUGUAACUAGGAUAUGUUUUAGAAUUUACAACAGAAGGAGUUAUUAUGU | 8.48 | 14.1 | – | – |
| UUUUUGUCAGGAUAUGCGUAGUAGAACAAUAGUACUACUACGUAGAAGGGACAUGAGGAUCACCCAUGUUCCUC | 14.4 | 20.5 | – | – |
